Reference: ChEMBL document CHEMBL3871278, “Isolation of Coralmycins A and B, Potent Anti-Gram Negative Compounds from the Myxobacteria Corallococcus coralloides M23” (J Nat Prod, 2016)
≈ marks a conversion by molar mass, not a printed value. Counter-ions that a name gives are not always drawn.

How the values were obtained:
[1] = Cytotoxicity against human HepG2 cells assessed as cell growth inhibition after 48 hrs by SRB assay; assay type: toxicity, cell-based
Method in brief: (§1)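 HepG2, MRC-9 or MCF10A cells (under passage 20) were grown in RPMI 1640 with 10% newborn calf serum and seeded at 1 × 10^4 cells/well one day before treatment. Compounds were applied at various concentrations for 48 h. Viability was measured by sulforhodamine B staining, and GI50 was calculated from the dose-response.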

[2] = Cytotoxicity against human MRC9 cells assessed as cell growth inhibition after 48 hrs by SRB assay; assay type: toxicity, cell-based; method in brief: as §1
[3] = Cytotoxicity against human MCF10A cells assessed as cell growth inhibition after 48 hrs by SRB assay; assay type: toxicity, cell-based, MCF-10A; method in brief: as §1
Staphylococcus aureus [4] = experiment: Antibacterial activity against Staphylococcus aureus RN4220 after 24 hrs by broth microdilution method; assay type: functional; conditions: RN4220, 24 h
Method in brief: (§2)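 Broth microdilution with triplicate serial 2-fold dilutions; inoculum 10^5 cells/mL at 0.2 mL/well. Strains were grown to mid-log phase and diluted 1000-fold. Media: Mueller-Hinton broth for most strains, nutrient broth for A. baumannii, Todd-Hewitt for S. pneumoniae. DMSO was at most 0.05% final. After 24 h at 37 °C, MIC = lowest concentration completely inhibiting growth, read by A650.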

Staphylococcus aureus [5] = experiment: Antibacterial activity against methicillin-resistant Staphylococcus aureus CCARM 3167 after 24 hrs by broth microdilution method; assay type: functional; conditions: CCARM 3167, 24 h
Method in brief: (§3)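 Strains grown to mid-log phase in Mueller-Hinton broth, diluted 1000-fold; 10^5 cells/mL in Mueller-Hinton broth exposed to serial 2-fold dilutions of compound from DMSO stocks (final DMSO ≤0.05%; 0.05% DMSO vehicle control; ciprofloxacin comparator). Incubated 24 h at 37 °C; growth read by absorbance at 650 nm. MIC = lowest concentration completely inhibiting growth, in triplicate.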

Staphylococcus aureus [6] = experiment: Antibacterial activity against methicillin-resistant Staphylococcus aureus CCARM 3506 after 24 hrs by broth microdilution method; assay type: functional; conditions: CCARM 3506, 24 h; method in brief: as §3
Staphylococcus aureus [7] = experiment: Antibacterial activity against quinolone-resistant Staphylococcus aureus CCARM 3505 after 24 hrs by broth microdilution method; assay type: functional; conditions: CCARM 3505, 24 h; method in brief: as §3
Staphylococcus aureus [8] = experiment: Antibacterial activity against quinolone-resistant Staphylococcus aureus CCARM 3519 after 24 hrs by broth microdilution method; assay type: functional; conditions: CCARM 3519, 24 h; method in brief: as §3
Streptococcus pneumoniae = experiment: Antibacterial activity against Streptococcus pneumoniae KCTC 5412 after 24 hrs by broth microdilution method; assay type: functional; conditions: KCTC 5412, 24 h; method in brief: as §2
Enterococcus faecalis = experiment: Antibacterial activity against Enterococcus faecalis KCTC 5191 after 24 hrs by broth microdilution method; assay type: functional; conditions: KCTC 5191, 24 h; method in brief: as §2
Escherichia coli [9] = experiment: Antibacterial activity against Escherichia coli CCARM 1356 after 24 hrs by broth microdilution method; assay type: functional; conditions: CCARM 1356, 24 h; method in brief: as §2
Escherichia coli [10] = experiment: Antibacterial activity against Escherichia coli KCTC 1682 after 24 hrs by broth microdilution method; assay type: functional; conditions: KCTC 1682, 24 h; method in brief: as §2
Pseudomonas aeruginosa = experiment: Antibacterial activity against Pseudomonas aeruginosa KCTC 2004 after 24 hrs by broth microdilution method; assay type: functional; conditions: KCTC 2004, 24 h; method in brief: as §2
Acinetobacter baumannii = experiment: Antibacterial activity against Acinetobacter baumannii KCTC 2508 after 24 hrs by broth microdilution method; assay type: functional; conditions: KCTC 2508, 24 h; method in brief: as §2
Klebsiella pneumoniae = experiment: Antibacterial activity against Klebsiella pneumoniae KCTC 22057 after 24 hrs by broth microdilution method; assay type: functional; conditions: KCTC 22057, 24 h; method in brief: as §2
[11] = Cytotoxicity against human HepG2 cells assessed as cell growth inhibition at 50 ug/ml after 48 hrs by SRB assay; assay type: toxicity, cell-based; conditions: hepg2, 48 h
Method in brief: (§4)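 Single-concentration test at 50 μg/mL for 48 h. HepG2, MRC-9 or MCF10A cells (under passage 20) were grown in RPMI 1640 with 10% newborn calf serum and seeded at 1 × 10^4 cells/well one day before treatment. Growth inhibition was read by sulforhodamine B assay.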

[12] = Cytotoxicity against human MRC9 cells assessed as cell growth inhibition at 50 ug/ml after 48 hrs by SRB assay; assay type: toxicity, cell-based; conditions: mrc9, 48 h; method in brief: as §4
[13] = Cytotoxicity against human MCF10A cells assessed as cell growth inhibition at 50 ug/ml after 48 hrs by SRB assay; assay type: toxicity, cell-based; conditions: mcf-10a; method in brief: as §4

Row | Structure (SMILES) | GI50 at 48 h [1] | GI50 at 48 h [2] | GI50 at 48 h [3] | MIC (Staphylococcus aureus [4]) | MIC (Staphylococcus aureus [5]) | MIC (Staphylococcus aureus [6]) | MIC (Staphylococcus aureus [7]) | MIC (Staphylococcus aureus [8]) | MIC (Streptococcus pneumoniae) | MIC (Enterococcus faecalis) | MIC (Escherichia coli [9]) | MIC (Escherichia coli [10]) | MIC (Pseudomonas aeruginosa) | MIC (Acinetobacter baumannii) | MIC (Klebsiella pneumoniae) | Activity [11] | Activity [12] | Activity [13]
1 | COc1cccc2c1C(=O)c1c(O)c3c(c(O)c1C2=O)C[C@@](O)(C(=O)CO)C[C@@H]3O[C@H]1C[C@H](N)[C@H](O)[C@H](C)O1 [DOXORUBICIN HYDROCHLORIDE] | 0.04 to 0.08 µg/mL | 0.04 to 0.08 µg/mL | 0.04 to 0.08 µg/mL | – | – | – | – | – | – | – | – | – | – | – | – | – | – | –
2 | CO[C@@H](C(N)=O)[C@H](NC(=O)c1ccc(NC(=O)c2ccc([N+](=O)[O-])cc2)cc1)C(=O)Nc1ccc(C(=O)Nc2ccc(C(=O)Nc3ccc(C(=O)O)c(O)c3OC(C)C)c(O)c2OC(C)C)cc1 | – | – | – | 0.015 µg/mL (≈ 0.016 µM) | 0.015 µg/mL (≈ 0.016 µM) | 0.015 µg/mL (≈ 0.016 µM) | 0.125 µg/mL (≈ 0.134 µM) | 0.25 µg/mL (≈ 0.267 µM) | 0.25 µg/mL (≈ 0.267 µM) | 0.03 µg/mL (≈ 0.0321 µM) | 0.125 µg/mL (≈ 0.134 µM) | 0.125 µg/mL (≈ 0.134 µM) | 4 µg/mL (≈ 4.27 µM) | 0.125 µg/mL (≈ 0.134 µM) | 2 µg/mL (≈ 2.14 µM) | – | – | –
3 | CO[C@H](C(=O)O)[C@H](NC(=O)c1ccc(NC(=O)c2ccc([N+](=O)[O-])cc2)cc1)C(=O)Nc1ccc(C(=O)Nc2ccc(C(=O)Nc3ccc(C(=O)O)cc3OC(C)C)c(O)c2OC(C)C)cc1 | – | – | – | 2 µg/mL (≈ 2.17 µM) | 1 µg/mL (≈ 1.09 µM) | 1 µg/mL (≈ 1.09 µM) | – | – | > 16 µg/mL | 4 µg/mL (≈ 4.34 µM) | 16 µg/mL (≈ 17.4 µM) | 4 µg/mL (≈ 4.34 µM) | > 16 µg/mL | 4 µg/mL (≈ 4.34 µM) | > 16 µg/mL | – | – | –
4 | O=C(O)c1cn(C2CC2)c2cc(N3CCNCC3)c(F)cc2c1=O [CIPROFLOXACIN] | – | – | – | – | 2 µg/mL (≈ 6.04 µM) | – | 128 µg/mL (≈ 386 µM) | 128 µg/mL (≈ 386 µM) | – | 0.5 µg/mL (≈ 1.51 µM) | 64 µg/mL (≈ 193 µM) | – | 0.06 µg/mL (≈ 0.181 µM) | 0.125 µg/mL (≈ 0.377 µM) | 0.006 µg/mL (≈ 0.0181 µM) | – | – | –
5 | CO[C@@H](C(N)=O)[C@H](NC(=O)c1ccc(NC(=O)c2ccc([N+](=O)[O-])cc2)cc1)C(=O)Nc1ccc(C(=O)Nc2ccc(C(=O)Nc3ccc(C(=O)O)cc3OC(C)C)c(O)c2OC(C)C)cc1 | – | – | – | 0.063 µg/mL (≈ 0.0685 µM) | 0.125 µg/mL (≈ 0.136 µM) | 0.125 µg/mL (≈ 0.136 µM) | 1 µg/mL (≈ 1.09 µM) | 2 µg/mL (≈ 2.17 µM) | 2 µg/mL (≈ 2.17 µM) | 0.125 µg/mL (≈ 0.136 µM) | 1 µg/mL (≈ 1.09 µM) | 0.5 µg/mL (≈ 0.544 µM) | 8 µg/mL (≈ 8.7 µM) | 0.25 µg/mL (≈ 0.272 µM) | 8 µg/mL (≈ 8.7 µM) | Non-Toxic | Non-Toxic | Non-Toxic
